We go through two molecules from ChEMBL document CHEMBL4428098, “Facile synthesis of autophagonizer and evaluation of its activity to induce autophagic cell death in apoptosis-defective cell line” (Bioorg Med Chem Lett, 2016).

The structures appear in SMILES notation. The source made the active and inactive calls. The rule behind the calls is not given here.

Test [1] has as its system MEF. Description: Induction of autophagy in Bax/Bak double knockout MEF assessed as autophagosome formation at 2 to 4 uM after 15 hrs by Cyto-ID reagent/ Hoechst 33342 staining based fluorescence assay. The format is functional, cell-based. The settings on record: Mus musculus. The method, boiled down:
(§1)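 Wild-type and Bax/Bak double-knockout MEFs treated 15 h at the indicated concentrations alongside DMSO vehicle. Stained with Cyto-ID reagent (green) for autophagosomes and MDC (blue) for acidic vacuoles, then imaged.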

Test [2] relates to MEF. Nature of the test: Induction of autophagy in wild-type MEF assessed as conversion of LC3-1 to LC3-2 at 2.5 to 5 uM after 15 hrs by Western blot analysis. The following applies: Mus musculus. The format is functional, cell-based. The procedure, abridged: (§2)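 Wild-type and Bax/Bak double-knockout MEFs treated 15 h at the indicated concentrations with DMSO vehicle control. LC3-I to LC3-II conversion assessed by immunoblot.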

The subject of test [3] is MEF. Description: Induction of autophagic cell death in Bax/Bak double knockout MEF after 15 hrs by MTT assay. The settings on record: Mus musculus. A general note: Formazan colour is commonly taken as a measure of viable cells.
Test [4] concerns HeLa. Description: Induction of autophagic cell death in human HeLa cells after 24 hrs by MTT assay. The test is classed as functional, cell-based. The procedure, abridged: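 MTT viability assay in HeLa cells after 24 h treatment over a log concentration range, with DMSO vehicle control. Viable cells normalized to DMSO-treated cells as percent viability. EC50 estimated from a sigmoidal dose–response curve.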

Test [5] has as its system MEF. Description: Induction of autophagy in wild-type MEF assessed as accumulation of acidic vacuoles at 2 to 4 uM after 15 hrs by MDC/Hoechst 33342 staining based fluorescence assay. The format is functional, cell-based. The following applies: Mus musculus. The method, boiled down:
as §1

Test [6] relates to MEF. Description: Induction of autophagy in wild-type MEF assessed as autophagosome formation at 2 to 4 uM after 15 hrs by Cyto-ID reagent/ Hoechst 33342 staining based fluorescence assay. The test is classed as functional, cell-based. The settings on record: Mus musculus. The method, boiled down:
as §1

Test [7] has as its system MEF. Nature of the test: Induction of autophagy in Bax/Bak double knockout MEF assessed as accumulation of acidic vacuoles at 2 to 4 uM after 15 hrs by MDC/Hoechst 33342 staining based fluorescence assay. The format is functional, cell-based. The following applies: Mus musculus. The procedure, abridged:
as §1

The test system of test [8] is HeLa. Description: Induction of autophagy in human HeLa cells assessed as accumulation of acidic vacuoles at 3 and 25 uM after 24 hrs by MDC/Hoechst 33342 staining based fluorescence assay. The test is classed as functional, cell-based. The method, boiled down: (§3)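 Acidic vacuoles in HeLa cells after 24 h exposure, with DMSO vehicle control. Cells stained with MDC and imaged under the DAPI filter.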

For test [9], the system named is MEF. Nature of the test: Induction of autophagic cell death in wild-type MEF after 15 hrs by MTT assay. The following applies: Mus musculus.
In test [10] the test system is MEF. Description: Induction of autophagy in Bax/Bak double knockout MEF assessed as conversion of LC3-1 to LC3-2 at 2.5 to 5 uM after 15 hrs by Western blot analysis. The test is classed as functional, cell-based. The settings on record: Mus musculus. The procedure, abridged: as §2
(Immunoblotting shows a protein as a band on a membrane.)

Test [11] deals with HeLa. Nature of the test: Induction of autophagy in human HeLa cells assessed as acidic vacuoles at 3 to 25 uM after 24 hrs by MDC/Hoechst 33342 staining based fluorescence assay. The format is functional, cell-based. The procedure, abridged: as §3
The subject of test [12] is HeLa. Description: Induction of autophagy in human HeLa cells assessed as autophagosome formation after 24 hrs by Cyto-ID reagent/ Hoechst 33342 staining based fluorescence assay. The format is functional, cell-based. The procedure, abridged: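 HeLa cells treated 24 h at various doses, DMSO as vehicle control. Stained with Hoechst 33342 and green Cyto-ID reagent and imaged under DAPI and GFP filters. Plate read at 340/480 nm (Hoechst) and 480/539 nm (Cyto-ID) Ex/Em. Cyto-ID fluorescence per cell taken relative to DMSO-treated cells, and a sigmoidal dose–response curve constructed.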

Test [13] deals with HeLa. Nature of the test: Induction of autophagic cell death in human HeLa cells at 8 uM after 24 hrs by MTT assay relative to control. The format is functional. The procedure, abridged: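 HeLa cells exposed 24 h to compound at graded concentrations with DMSO vehicle control; viability read by MTT assay and viable cell number normalized against DMSO-treated cells to give percent viable cells.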

Test [14] deals with HeLa. Nature of the test: Induction of autophagy in human HeLa cells assessed as accumulation of LC3-2 at 2.5 to 5 uM after 24 hrs by Western blot analysis. The format is functional, cell-based. The method, boiled down: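 Immunoblot of HeLa lysates for LC3-I to LC3-II conversion after 24 h treatment, with DMSO vehicle control and actin probed as reference.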
The test system of test [15] is HeLa. Description: Induction of autophagy in human HeLa cells assessed as accumulation of acidic vacuoles after 24 hrs by MDC/Hoechst 33342 staining based fluorescence assay. The format is functional, cell-based. The procedure, abridged: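 HeLa cells exposed 24 h over a dose range with DMSO vehicle control, then stained with MDC for acidic vacuoles. Fluorescence read at 335/512 nm (Ex/Em) and normalized to viable cell number from a parallel MTT assay. Per-cell signal expressed relative to DMSO-treated cells as fold intensity. Sigmoidal dose–response curve fitted.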

By EC50 is commonly meant the concentration needed to bring the measured effect to its halfway point. Take `O=C(NCCC1CCCC1)c1coc(CSc2nc3sc4c(c3c(=O)n2Cc2ccccc2)CCCC4)n1`: the result with MEF [1], in the test with MEF [2], with MEF [5], with MEF [6], in the test on MEF [7] and in the test on HeLa [8] was inactive. Besides, the outcome in the test on MEF [10] and in the test with HeLa [11] was inactive. The EC50 was found to be 24.2 µM in the test on MEF [3], 25 µM with HeLa [4] and 28.6 µM in the test on MEF [9].

In the case of `O=C(NCCN1CCCC1)c1coc(CSc2nc3sc4c(c3c(=O)n2Cc2ccccc2)CCCC4)n1`, the outcome in the test with MEF [1], with MEF [2], in the test with MEF [5], in the test with MEF [6], in the test on MEF [7] and with HeLa [14] was Active. The result in the test with MEF [10] was Active. Besides, the Activity result in the test with HeLa [12] is “Dose-dependent effect”. In addition, the EC50 in the test on HeLa [12] worked out at 3.5 µM; with MEF [3], 2.2 µM; in the test with HeLa [4] it was 3.5 µM; in the test on MEF [9], 2.1 µM; in the test with HeLa [15], 1.3 µM. Also, the “fold change (FC)” value in the test with HeLa [13] came out at 5.
